Assay results published in ChEMBL document CHEMBL4689842, “EUbOPEN Chemogenomics Library wave 1” (2021).

Tested on: HEK-293T
Experiment: Multiplex assay against HEK293T;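 as to Population Tubulin-Different-Phenotype (%): share of the cells with healthy nuclei that show this phenotype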
Assay type: toxicity, cell-based
Conditions: human
Outline: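 With compound added, live cells were imaged on a CQ1 microscope at 37°C and 5% CO2; staining with Hoechst33342, BioTracker Green Microtubule Cytoskeleton Dye, MitoTracker Red and Annexin V Alexa Fluor 680 had been done at seeding. The CellPathfinder machine-learning gating scheme split cells into Hoechst high-intensity objects or normal cells, normal cells into healthy, pyknosed or fragmented nuclei, and pyknosed cells into mitotic or apoptotic. The tubulin, mitochondrial-mass and membrane-permeability phenotypes are per cents of healthy-nucleus cells.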

[1] = 12 h, 1 µM, compound concentration 1 uM, replicate 1
[2] = 12 h, 1 µM, compound concentration 1 uM, replicate 2
[3] = 12 h, 10 µM, compound concentration 10 uM, replicate 1
[4] = 12 h, 10 µM, compound concentration 10 uM, replicate 2
[5] = 24 h, 1 µM, compound concentration 1 uM, replicate 1
[6] = 24 h, 1 µM, compound concentration 1 uM, replicate 2
[7] = 24 h, 10 µM, compound concentration 10 uM, replicate 1
[8] = 24 h, 10 µM, compound concentration 10 uM, replicate 2
[9] = 48 h, 1 µM, compound concentration 1 uM, replicate 1
[10] = 48 h, 1 µM, compound concentration 1 uM, replicate 2
[11] = 48 h, 10 µM, compound concentration 10 uM, replicate 1
[12] = 48 h, 10 µM, compound concentration 10 uM, replicate 2

## Cc1c(-c2ccc(O)cc2)n(Cc2ccc(OCCN3CCCCCC3)cc2)c2ccc(O)cc12 [BAZEDOXIFENE]
[1]
  Population Apoptotic (%): 40%
  Population Fragmented Nuclei (%): 15%
  Population Healthy Nuclei (%): 32%
  Population Hoechst High Intensity Objects (%): 16%
  Population Membrane Permeable-Phenotype (%): 0%
  Population Mitochondria Different-Phenotype (%): 93%
  Population Mitotic Cells (%): 59%
  Population Normal (%): 83%
  Population Pyknosed Nuclei (%): 52%
  Population Tubulin-Different-Phenotype (%): 77%
[2]
  Population Apoptotic (%): 12%
  Population Fragmented Nuclei (%): 10%
  Population Healthy Nuclei (%): 43%
  Population Hoechst High Intensity Objects (%): 6%
  Population Membrane Permeable-Phenotype (%): 11%
  Population Mitochondria Different-Phenotype (%): 36%
  Population Mitotic Cells (%): 87%
  Population Normal (%): 93%
  Population Pyknosed Nuclei (%): 46%
  Population Tubulin-Different-Phenotype (%): 38%
  Total Cell Count: 168
[3]
  Population Fragmented Nuclei (%): 14%
  Population Healthy Nuclei (%): 8%
  Population Hoechst High Intensity Objects (%): 21%
  Population Membrane Permeable-Phenotype (%): 0%
  Population Mitochondria Different-Phenotype (%): 90%
  Population Normal (%): 78%
  Population Pyknosed Nuclei (%): 77%
  Population Tubulin-Different-Phenotype (%): 72%
  Total Cell Count: 161
[4]
  Population Apoptotic (%): 88%
  Population Fragmented Nuclei (%): 9%
  Population Healthy Nuclei (%): 7%
  Population Hoechst High Intensity Objects (%): 10%
  Population Membrane Permeable-Phenotype (%): 10%
  Population Mitochondria Different-Phenotype (%): 100%
  Population Mitotic Cells (%): 11%
  Population Normal (%): 89%
  Population Pyknosed Nuclei (%): 83%
  Population Tubulin-Different-Phenotype (%): 100%
  Total Cell Count: 159
[5]
  Population Apoptotic (%): 44%
  Population Fragmented Nuclei (%): 13%
  Population Healthy Nuclei (%): 45%
  Population Hoechst High Intensity Objects (%): 13%
  Population Membrane Permeable-Phenotype (%): 5%
  Population Mitochondria Different-Phenotype (%): 84%
  Population Mitotic Cells (%): 55%
  Population Normal (%): 86%
  Population Pyknosed Nuclei (%): 40%
  Population Tubulin-Different-Phenotype (%): 54%
  Total Cell Count: 180
[6]
  Population Apoptotic (%): 18%
  Population Fragmented Nuclei (%): 8%
  Population Healthy Nuclei (%): 50%
  Population Hoechst High Intensity Objects (%): 8%
  Population Membrane Permeable-Phenotype (%): 9%
  Population Mitochondria Different-Phenotype (%): 40%
  Population Mitotic Cells (%): 81%
  Population Normal (%): 91%
  Population Tubulin-Different-Phenotype (%): 53%
  Total Cell Count: 207
[7]
  Population Apoptotic (%): 96%
  Population Fragmented Nuclei (%): 13%
  Population Healthy Nuclei (%): 9%
  Population Hoechst High Intensity Objects (%): 21%
  Population Membrane Permeable-Phenotype (%): 0%
  Population Mitochondria Different-Phenotype (%): 100%
  Population Mitotic Cells (%): 3%
  Population Normal (%): 78%
  Population Pyknosed Nuclei (%): 76%
  Population Tubulin-Different-Phenotype (%): 92%
  Total Cell Count: 175
[8]
  Population Apoptotic (%): 90%
  Population Fragmented Nuclei (%): 9%
  Population Healthy Nuclei (%): 5%
  Population Hoechst High Intensity Objects (%): 8%
  Population Membrane Permeable-Phenotype (%): 33%
  Population Mitochondria Different-Phenotype (%): 88%
  Population Mitotic Cells (%): 10%
  Population Normal (%): 91%
  Population Pyknosed Nuclei (%): 84%
  Population Tubulin-Different-Phenotype (%): 88%
  Total Cell Count: 168
[9]
  Population Apoptotic (%): 39%
  Population Fragmented Nuclei (%): 14%
  Population Healthy Nuclei (%): 69%
  Population Hoechst High Intensity Objects (%): 9%
  Population Membrane Permeable-Phenotype (%): 3%
  Population Mitochondria Different-Phenotype (%): 41%
  Population Mitotic Cells (%): 60%
  Population Normal (%): 90%
  Population Pyknosed Nuclei (%): 16%
  Population Tubulin-Different-Phenotype (%): 40%
  Total Cell Count: 275
[10]
  Population Apoptotic (%): 12%
  Population Fragmented Nuclei (%): 3%
  Population Healthy Nuclei (%): 75%
  Population Hoechst High Intensity Objects (%): 2%
  Population Membrane Permeable-Phenotype (%): 4%
  Population Mitochondria Different-Phenotype (%): 19%
  Population Mitotic Cells (%): 87%
  Population Normal (%): 97%
  Population Pyknosed Nuclei (%): 21%
  Population Tubulin-Different-Phenotype (%): 32%
  Total Cell Count: 314
[11]
  Population Apoptotic (%): 91%
  Population Fragmented Nuclei (%): 22%
  Population Healthy Nuclei (%): 1%
  Population Hoechst High Intensity Objects (%): 23%
  Population Membrane Permeable-Phenotype (%): 0%
  Population Mitochondria Different-Phenotype (%): 100%
  Population Mitotic Cells (%): 8%
  Population Normal (%): 76%
  Population Pyknosed Nuclei (%): 75%
  Population Tubulin-Different-Phenotype (%): 50%
  Total Cell Count: 178
[12]
  Population Apoptotic (%): 95%
  Population Fragmented Nuclei (%): 20%
  Population Healthy Nuclei (%): 6%
  Population Hoechst High Intensity Objects (%): 9%
  Population Membrane Permeable-Phenotype (%): 20%
  Population Mitochondria Different-Phenotype (%): 90%
  Population Mitotic Cells (%): 4%
  Population Normal (%): 90%
  Population Pyknosed Nuclei (%): 72%
  Population Tubulin-Different-Phenotype (%): 90%
  Total Cell Count: 163
